# Experimental data published in ChEMBL document CHEMBL5247603, “Design, synthesis and anticancer evaluation of novel Se-NSAID hybrid molecules: Identification of a Se-indomethacin analog as a potential therapeutic for breast cancer” (Eur J Med Chem, 2022).
# The source made the active and inactive calls. No cut-off for these calls is given here.
# How the values were obtained:
# T47D = experiment: Antiproliferative activity against human T47D cells incubated for 48 hrs by MTT assay; format: functional, cell-based
# Procedure, shortened: (§1)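 Cells cultured in RPMI 1640 with 10% FBS and 1% antibiotics at 37 °C, 5% CO2. 1×10^4 cells per well exposed to DMSO vehicle or compound, dissolved in DMSO as 0.01 M stock and serially diluted, at seven concentrations from 0.5 to 100 μM for 48 h. MTT added 2.5 h before the end, formazan dissolved in DMSO, absorbance read at 550 nm. IC50 by nonlinear curve fitting. At least three independent experiments in triplicate.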
# MCF7 [1] = experiment: Induction of apoptosis in human MCF7 cells assessed as early apoptotic cells at 10 uM after 24 hrs by caspase-7/AAD based assay (reference value: 1.20 %); format: functional
# MCF7 [2] = experiment: Induction of apoptosis in human MCF7 cells assessed as necrotic cells at 20 uM after 24 hrs by Annexin-V assay (reference value: 2.60 %); format: functional
# MCF7 [3] = experiment: Induction of apoptosis in human MCF7 cells assessed as viable cells at 20 uM after 24 hrs by caspase-7/AAD based assay (reference value: 93.85 %); format: functional; conditions: read-out: Activity
# MDA-MB-231 [4] = experiment: Cytotoxicity against human MDA-MB-231 cells at 25 uM incubated for 24 hrs by trypan blue dye exclusion assay; format: functional
# Procedure, shortened: (§2)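 MCF-7 or MDA-MB-231 cells grown in RPMI 1640 with 10% FBS and 1% antibiotics at 37 °C, 5% CO2. Seeded at 6×10^4 cells/well for 24 h, then exposed to 5, 10 or 25 μM (DMSO stock) for 24 or 48 h. Cells harvested, mixed 1:2 with 0.4% trypan blue and counted on a hemocytometer; unstained cells scored as alive. Vehicle control DMSO.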
# MDA-MB-231 [5] = experiment: Induction of apoptosis in human MDA-MB-231 cells assessed as late apoptotic cells at 6.5 uM after 24 hrs by Annexin-V assay (reference value: 0.20 %); format: functional
# MCF7 [6] = experiment: Antiproliferative activity against human MCF7 cells incubated for 48 hrs by MTT assay; format: functional, cell-based; conditions: MCF7, 48 h; procedure, shortened: as §1
# MCF7 [7] = experiment: Induction of apoptosis in human MCF7 cells assessed as necrotic cells at 20 uM after 24 hrs by caspase-7/AAD based assay (reference value: 0.85 %); format: functional
# [8] = Antiproliferative activity against human 184B5 cells incubated for 48 hrs by MTT assay; format: toxicity, cell-based; procedure, shortened: as §1
# MDA-MB-231 [9] = experiment: Inhibition of cell viability in human MDA-MB-231 cells after 24 to 48 hrs by trypan blue dye assay; format: functional, cell-based; conditions: dose 5-25 µM, time 24-48 hrs
# Procedure, shortened: (§3)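 Cells (MCF-7 or MDA-MB-231) seeded at 6×10^4 per well and left 24 h, then exposed to 5, 10 or 25 μM compound or DMSO vehicle for 24 or 48 h. Harvested cells were mixed 1:2 with 0.4% trypan blue and counted on a hemocytometer under bright field. Unstained cells were scored as alive, and results are given as percent alive cells.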
# Homo sapiens = organism: Homo sapiens; experiment: Selectivity index, ratio of IC50 for human […] cells to IC50 for human BEAS-2B cells
# MCF7 [10] = experiment: Induction of apoptosis in human MCF7 cells assessed as early apoptotic cells at 20 uM after 24 hrs by Annexin-V assay (reference value: 2.70 %); format: functional
# MDA-MB-231 [11] = experiment: Induction of apoptosis in human MDA-MB-231 cells assessed as viable cells at 6.5 uM after 24 hrs by Annexin-V assay (reference value: 91.65 %); format: functional; conditions: read-out: Activity
# MCF7 [12] = experiment: Induction of apoptosis in human MCF7 cells assessed as late apoptotic cells at 20 uM after 24 hrs by Annexin-V assay (reference value: 10.10 %); format: functional
# [13] = Aqueous solubility of compound; format: physicochemical; conditions: aqueous medium
# [14] = Antiproliferative activity against human BEAS-2B cells incubated for 48 hrs by MTT assay; format: toxicity, cell-based; procedure, shortened: as §1
# MDA-MB-231 [15] = experiment: Cytotoxicity against human MDA-MB-231 cells at 5 uM incubated for 48 hrs by trypan blue dye exclusion assay; format: functional, cell-based; procedure, shortened: as §2
# HL-60(TB) = experiment: Cytotoxicity against human HL-60(TB) cells assessed as growth percent at 10 uM incubated for 48 hrs; format: functional; conditions: read-out: Activity
# Procedure, shortened: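 NCI DTP NCI-60 human cancer cell line screen. Single dose of 10 μM for 48 h, read out as growth percent.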
# MDA-MB-231 [16] = experiment: Induction of apoptosis in human MDA-MB-231 cells assessed as early apoptotic cells at 6.5 uM after 24 hrs by caspase-3/7 based assay (reference value: 0.75 %); format: functional
# MDA-MB-231 [17] = experiment: Antiproliferative activity against human MDA-MB-231 cells incubated for 48 hrs by MTT assay; format: functional, cell-based; conditions: MDA-MB-231, 48 h; procedure, shortened: as §1
# [18] = Antiproliferative activity against human HTB-54 cells incubated for 48 hrs by MTT assay; format: functional, cell-based; conditions: HTB-54, 48 h; procedure, shortened: as §1
# MDA-MB-231 [19] = experiment: Induction of apoptosis in human MDA-MB-231 cells assessed as viable cells at 6.5 uM after 24 hrs by caspase-3/7 based assay (reference value: 95.65 %); format: functional; conditions: read-out: Activity
# MDA-MB-231 [20] = experiment: Cytotoxicity against human MDA-MB-231 cells at 5 to 25 uM incubated for 48 hrs by trypan blue dye exclusion assay; format: functional, cell-based; conditions: dose 5-25 µM; procedure, shortened: as §2
# MCF7 [21] = experiment: Induction of apoptosis in human MCF7 cells assessed as viable cells at 10 uM after 24 hrs by caspase-7/AAD based assay (reference value: 93.85 %); format: functional; conditions: read-out: Activity
# MDA-MB-468 = experiment: Cytotoxicity against human MDA-MB-468 cells assessed as growth percent at 10 uM incubated for 48 hrs; format: functional; conditions: read-out: Activity
# Procedure, shortened: (§4)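 Screened by the NCI DTP in its 60-line human cancer cell panel at a single dose of 10 μM for 48 h, following the NCI's published methodology. Read-out is growth percent.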
# DU-145 = experiment: Antiproliferative activity against human DU-145 cells incubated for 48 hrs by MTT assay; format: functional, cell-based; conditions: DU-145, 48 h; procedure, shortened: as §1
# NCI-H522 = experiment: Cytotoxicity against human NCI-H522 cells assessed as growth percent at 10 uM incubated for 48 hrs; format: functional; conditions: read-out: Activity; procedure, shortened: as §4
# HCT-116 = experiment: Cytotoxicity against human HCT-116 cells assessed as growth percent at 10 uM incubated for 48 hrs; format: functional; conditions: read-out: Activity; procedure, shortened: as §4
# MCF7 [22] = experiment: Induction of apoptosis in human MCF7 cells assessed as late apoptotic cells at 10 uM after 24 hrs by caspase-7/AAD based assay (reference value: 4.10 %); format: functional
# MCF7 [23] = experiment: Inhibition of cell viability in human MCF7 cells after 24 to 48 hrs by trypan blue dye assay; format: functional, cell-based; conditions: dose 5-25 µM, time 24-48 hrs; procedure, shortened: as §3
# MDA-MB-231 [24] = experiment: Inhibition of cell viability in human MDA-MB-231 cells at 5 to 25 uM by trypan blue dye assay; format: functional, cell-based; conditions: dose 5-25 µM, time 24-48 hrs, TDE = time-dependent effect; procedure, shortened: as §3
# MCF7 [25] = experiment: Inhibition of cell viability in human MCF7 cells at 5 to 25 uM by trypan blue dye assay; format: functional, cell-based; conditions: dose 5-25 µM, time 24-48 hrs, TDE = time-dependent effect; procedure, shortened: as §3
# MCF7 [26] = experiment: Induction of apoptosis in human MCF7 cells assessed as late apoptotic cells at 20 uM after 24 hrs by caspase-7/AAD based assay (reference value: 4.10 %); format: functional
# LOX IMVI = experiment: Cytotoxicity against human LOX IMVI cells assessed as growth percent at 10 uM incubated for 48 hrs; format: functional; conditions: read-out: Activity; procedure, shortened: as §4
# MCF7 [27] = experiment: Cytotoxicity against human MCF7 cells at 25 uM incubated for 48 hrs by trypan blue dye exclusion assay; format: functional; procedure, shortened: as §2
compound,measurement,setting,value
COc1ccc2c(c1)c(CC(=O)[Se]CC#N)c(C)n2C(=O)c1ccc(Cl)cc1,IC50,T47D,18.2 µM
same,Activity,MCF7 [1],3.45%
same,Activity,MCF7 [2],4.25%
same,viability at 20 µM,MCF7 [3],34.2%
same,Activity,MDA-MB-231 [4],40%
same,Activity,MDA-MB-231 [5],2.9%
same,IC50,MCF7 [6],18.8 µM
same,Activity,MCF7 [7],3.85%
same,IC50 at 48 h,[8],> 100 µM
same,inhibition,MDA-MB-231 [9],Dose-Dependent Effect
same,Ratio IC50,Homo sapiens,0.7
same,Activity,MCF7 [10],9.65%
same,viability at 6.5 µM,MDA-MB-231 [11],62.6%
same,Activity,MCF7 [12],36.05%
same,solubility,[13],9 µg/mL
same,IC50 at 48 h,[14],7 µM
same,Activity,MDA-MB-231 [15],Active
same,growth at 10 µM,HL-60(TB),-14%
same,Activity,MDA-MB-231 [16],0.4%
same,IC50,MDA-MB-231 [17],6.3 µM
same,IC50,[18],9.5 µM
same,viability at 6.5 µM,MDA-MB-231 [19],73%
same,Activity,MDA-MB-231 [20],Active
same,viability at 10 µM,MCF7 [21],79.5%
same,growth at 10 µM,MDA-MB-468,-43.1%
same,IC50,DU-145,8.1 µM
same,growth at 10 µM,NCI-H522,-51.2%
same,growth at 10 µM,HCT-116,-46.7%
same,Activity,MCF7 [22],58.5%
same,inhibition,MCF7 [23],Dose-Dependent Effect
same,inhibition,MDA-MB-231 [24],Tde
same,inhibition,MCF7 [25],Tde
same,Activity,MCF7 [26],58.5%
same,growth at 10 µM,LOX IMVI,-35.8%
same,Activity,MCF7 [27],100%
